Screening results: PubChem, several laboratories
A selection: hits, their analogues and other compounds. The true share with any hit is near 12%.
CHOP inhibitor: blocks CHOP induction under ER stress; CHO-K1 CHOP-promoter luciferase, tunicamycin-induced, 15-18 h; inhibition, % at 10 µM; hit rate 3.8% among 220,000; AID 2732;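 active = compounds that reduced the stress-induced luciferase reporter signal by more than about 70% of percent inhibition, limit read from the data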;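 also: 0% = tunicamycin plus vehicle and 100% = wells without tunicamycin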
b-catenin transl: beta-catenin nuclear translocation modulation; HeLa beta-catenin nuclear translocation, immunofluorescence imaging; nuclear translocation activity, % at 5 µM; hit rate 0.3% among 190,000;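 active = nuclear translocation activity above 50% at 5 µM, with a well cell count of 50 or more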;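 also: per-cell ratio of nuclear to cytoplasmic median beta-catenin stain intensity; plate controls were DMSO negative control for no effect and GSK-3 inhibitor IX positive control for full effect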
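System: Human HeLa cells, endogenous beta-catenin | Compound dosing: 5 µM primary, 0.02–20 µM confirmation | Timing: 24 h compound exposure at 37°C, 5% CO2 | Measured by: Fluorescence imaging of beta-catenin antibody stain plus DAPI | Read-out basis: % activation of per-cell nuclear versus cytoplasmic median beta-catenin signal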
Lmaj promast: reduces viability of Leishmania major promastigotes. hit rate 9% among 200,000. AID 1063. resazurin fluorescence viability. inhibition, % at 10 µM; in the data active = inhibition above about 50%;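 also: promastigotes grown with compound for 44 hours at 28 °C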
Dynein transport: blocks dynein driven cargo transport along microtubules; z-score, hits read low; 3617.4 mouse cells, GR-EGFP nuclear translocation imaging; test concentration mostly 20 µM; stimulated with dexamethasone, 1 µM; active compounds read low; hit rate 0.47% among 220,000;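 active = plate z-score of nuclear minus cytoplasmic receptor signal below a set negative limit, without overly bright fluorescence or cell loss, cut at about -3.5 in these data, passing the limit was not always enough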;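 also: z-score of nuclear minus cytoplasmic ring GR-EGFP intensity difference per well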
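Schedule: 48 h induction, then 1 h compound, then 30 min agonist, 37 °C. Buffer or medium: tetracycline-free induction medium containing charcoal-stripped FBS. Reagent: 1.0 µM final dexamethasone stimulus. Evaluation: nuclear versus cytoplasmic GR-EGFP signal, averaged per well. Signal: high-content fluorescence imaging after fixation.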
MT stabilizer: microtubule stabilizers in HeLa cells. HeLa tubulin immunostaining HCS, 24 h; share of cells brighter than vehicle mean+2SD. % tubulin-high responders, % at 10 µM. hit rate 0.83% among 200,000. AID 2205;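 active = plate Z-score above 3 for both tubulin-high and condensed-nucleus cell shares, with cell loss under 80%, at 10 µM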;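 also: anti alpha tubulin signal scored within the nucleus-defined area of each cell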
Autophagy HCS: modulators of autophagy; MEF GFP-LC3 puncta imaging; test concentration mostly 10 µM; calls only at 10 µM (by protocol); hit rate 0.98% among 190,000; AID 463193;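 active = percentage of spot-positive cells more than 3 SD above its plate mean, without a fluorescence outlier flag or 80% toxicity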;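 also: spot-positive cell cutoff set from DMSO-treated cells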
* = called active by the depositor; i = inactive; . = not tested or not shown; + = active, no number; ! = not active in a repeat.

SMILES | CHOP inhibitor | b-catenin transl | Lmaj promast | Dynein transport | MT stabilizer | Autophagy HCS
CCCCn1c(O)c(C(CC)=NC(C)c2ccccc2)c(=O)[nH]c1=O (stereo unspecified) | 81* | . | 4 | -0.99 | 47* | i
CCOC(=O)c1c(N)n(Cc2ccco2)c2nc3ccccc3nc12 | 35 | -5 | 48 | -0.83 | 1 | i
Fc1ccc(Cn2nnnc2C(c2ccc(Cl)cc2)N2CC=C(c3ccc(F)cc3)CC2)cc1 (stereo unspecified) | 4 | 1 | 99* | 0.64 | 1 | i
COc1cccc(C2(O)CCN(Cc3ccncc3)CC2)c1 | -11 | 0 | 92* | -0.68 | 2 | i
C=CCn1c(O)c(C(C)=NCCN2CCN(C(=S)NC)CC2)c(=O)[nH]c1=O | 3 | 2 | . | 0.17 | . | .
O=C(c1ccc2c(c1)OCO2)C1CCCN(CC2CCCCC2)C1 (stereo unspecified) | 19 | -2 | 91* | 4.7 | 2 | i
CCCCCn1c(N)c(C(=O)NCCN2CCOCC2)c2nc3ccccc3nc21 | 46 | -2 | 21 | 1.5 | 3 | i
O=C(Nc1nccs1)C(Cl)(Cl)Cl | -3 | 1 | -2 | 0.52 | 2 | i
O=C(NCCN1CCOCC1)c1ccc(Cl)nc1 | 14 | 0 | . | 0.28 | . | .
O=C(c1cccc(C(F)(F)F)c1)C1CCCN(Cc2ccccc2O)C1 (stereo unspecified) | 55 | 0 | 84* | -0.67 | 3 | i
CCOc1cccc(OCC)c2c(C)[n+](CC3CCCO3)c(C)c1-2 (stereo unspecified) | 21 | 0 | 93* | 0.74 | 2 | i
CCOc1ccc(-c2cc(C)[n+](CCO)c(-c3ccc(OCC)cc3)c2)cc1 | 15 | -1 | 99* | 0.0011 | 7 | i
O=C(NCCCN1CCOCC1)C(Cl)(Cl)Cl | -24 | . | 53* | -0.081 | 3 | i
c1ccc(CN2CCN(Cc3ccc4c(c3)OCCO4)CC2)cc1 | -13 | 1 | 80* | -0.67 | 2 | i
COC(=O)C(O)(c1ccc(N(C)C(=O)OC(C)C)cc1)C(F)(F)F (stereo unspecified) | 36 | . | 92* | 0.14 | 3 | i
CCn1c(O)c(N=Nc2ccc(S(=O)(=O)N3CCOCC3)cc2)c(=O)n(CC)c1=S | 73* | 1 | . | -1.7 | . | .
CCN1CCN(C(=O)COc2ccc(S(=O)(=O)N(C)Cc3ccccc3)cc2)CC1 | -6 | -1 | 99* | -1.2 | 3 | i
c1ccc(-c2ccc(-c3n(-c4ccccn4)c4ccccc4[n+]3-c3ccccn3)cc2)cc1 | -11 | 0 | 88* | 1.5 | 4 | +
C/C(=N\NC(=S)Nc1ccccc1)c1c(O)n(C)c(=O)n(C)c1=O | -11 | 0 | -10 | -0.92 | 1 | +
CCOP(=O)(Cc1cc(C(=O)CC)c(C)o1)OCC | 18 | -1 | . | -0.77 | . | .
CCSc1cc(C2C(C#N)=C(N)Oc3n[nH]c(C)c32)c(C)o1 (stereo unspecified) | 18 | . | 94* | -2.9 | 5 | i
CCOc1ccc(N2C(=O)NC(=O)/C(=C\c3ccc(N4CCOCC4)cc3C)C2=O)cc1 | -9 | 1 | -5 | -0.23 | 1 | i
O=C1NC(=O)N(c2ccccc2)C(=O)/C1=C/c1coc2ccc(O)cc2c1=O | 16 | -1 | . | -0.8 | . | .
CCN(CC)c1ccc(N=Cc2c(O)n(Cc3ccccc3)c(=O)[nH]c2=O)cc1 | 96*! | 1 | -3 | 1.7 | 2 | +!
CCOC(=O)C1=C(N)OC2=C(C(=O)CC(C)(C)C2)C12C(=O)Nc1ccccc12 (stereo unspecified) | 45 | -1 | -6 | 0.58 | 1 | i
SMILES | CHOP inhibitor | b-catenin transl | Lmaj promast | Dynein transport | MT stabilizer | Autophagy HCS
CC(=O)NC(Cc1ccc(N(CCCl)CCCl)cc1)C(=O)NCC(=O)NCC(=O)O (stereo unspecified) | 57 | 0 | -4 | -0.96 | 4 | i
CNC(C(=O)c1ccccc1)C(OC)c1cccc([N+](=O)[O-])c1 (stereo unspecified) | 8 | 2 | . | 0.46 | . | .
CCOC(=O)N(C)c1ccc(C(O)(C(=O)OCC)C(F)(F)F)cc1 (stereo unspecified) | 41 | 0 | 99* | -0.28 | 3 | i
C=CCn1c(O)c(/C(C)=N/N2CCCCCC2)c(=O)[nH]c1=O | 8 | 0 | . | -0.43 | . | .
COc1ccc(C(=O)c2nc3ccccc3n2C(C)C)cc1 | 9 | 2 | 51* | 3.2 | 4 | i
CCCn1c(C(=O)c2ccc(OC)cc2)nc2ccccc21 | 3 | 0 | 8 | 0.34 | 4 | i
O=C(c1ccc(C(F)(F)F)cc1)C1CCCN(Cc2ccc(CO)o2)C1 (stereo unspecified) | 38 | -1 | 88* | 0.16 | 4 | i
CCn1c(O)c(N=Nc2cccc(S(=O)(=O)N3CCOCC3)c2)c(=O)n(CC)c1=S | 13 | 1 | . | -0.086 | . | .
CCOC(=O)C1=C(N)Oc2cc(C)oc(=O)c2C12C(=O)N1c3c(cccc32)C(C)CC1(C)C (stereo unspecified) | 83* | -2 | 2 | -0.24 | 4 | i
Cc1cccc(C)c1NC(=O)CN(C)CC(=O)Nc1ccc(C#N)c(Cl)c1 | 4 | 4 | 0 | -1.2 | 3 | i
COC(=NC1CCCCC1)C(O)c1c[nH]c2ccccc12 (stereo unspecified) | 14 | . | 2 | 0.48 | 2 | i
O=C1NC(=O)N(c2cccc(Cl)c2)C(=O)/C1=C\c1ccc(Sc2nc3ccccc3[nH]2)o1 | 4 | 20 | -1 | -3.1 | 4 | i
COC(=O)C1=Nc2ccccc2/C1=C\c1c(O)n(-c2ccc(Br)cc2)c(=O)[nH]c1=O | 60 | -7 | 67* | -0.26 | 5 | i
COc1cc2c(cc1O)C[C@H]1NCCc3cc4c(c-2c31)OCO4 | 12 | -3 | 99* | 0.1 | 2 | i
CCN(C(=O)Oc1ccccc1)c1ccc(C(O)(C(=O)OC)C(F)(F)F)cc1 (stereo unspecified) | 24 | -2 | 99* | 0.39 | 2 | i
CC(=NCCc1ccccc1)c1c(O)n(C)c(=O)n(C)c1=O | -6 | 0 | . | -0.11 | . | .
O=C(Nc1ccc(Cl)cc1C(=O)c1ccccc1Cl)c1ccco1 | 23 | -2 | -4 | -0.5 | 1 | i
Cc1cccc(NC(N)=S)c1 | 10 | 0 | -7 | -0.36 | 1 | i
Cc1cccc(NP(=O)(Oc2ccccc2F)Oc2ccccc2F)c1 | 78* | -2 | 57* | 0.96 | 4 | i
O=C1C2CCN(CC2)C1Cc1ccc(OCc2ccccc2)cc1 (stereo unspecified) | 22 | -6 | 100* | -0.073 | 4 | i
CCOc1ccccc1-n1c(O)c(C=Nc2ccc(N(CC)CC)cc2)c(=O)[nH]c1=O | 14 | -5 | 8 | 0.66 | 22* | i
Nc1c(C(=O)NCc2ccco2)c2nc3ccccc3nc2n1Cc1ccccc1 | 41 | 2 | 7 | -0.34 | 2 | i
CCN1C(=O)CC(c2cccnc2)=Nc2ccccc21 | 13 | 0 | -1 | 0.6 | 3 | i
C[C@H](Cc1ccc2c(c1)OC(C(=O)O)(C(=O)O)O2)NC[C@H](O)c1cccc(Cl)c1 | -11 | . | . | . | . | .
CCC1(CC)C(=O)N(C)C(=O)NC1=NC | 0 | -1 | . | -0.31 | . | .
